Series [1] relates to PC-3. As to the kind of experiment: Antioxidant activity in human PC3 cells assessed as decrease in t-BuOOH-induced ROS elevation at 1 to 10 uM incubated for 24 hrs prior to t-BuOOH-challenge measured after 30 mins by dichlorofluorescein-based flow cytometric analysis. It counts as functional, cell-based. The essentials:
(§1)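 PC3 cells grown in DMEM with 2 mM L-glutamine, 10% heat-inactivated FBS and 1% pen/strep at 37 °C, then exposed to compound for 24 h. Exposed to 300 μM t-BuOOH for 30 min at 37 °C, washed, resuspended at 2 × 10^5 cells/ml in HBSS with 10 μM DCFH-DA for 20 min at 37 °C. DCF read by flow cytometry (FL1-H). Mean ± SEM of three experiments in triplicate; ANOVA with Bonferroni.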

Series [2] can be described thus: Antioxidant activity against ABTS radical assessed as trolox equivalents by TEAC assay. The class given is functional. In outline:
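ABTS radical cation diluted in PBS pH 7.4 to A734 0.70, equilibrated at 30 °C, then added to sample solutions in MeOH at 0.3, 0.5, 1 and 1.5 concentration. Inhibition of A734 versus MeOH blank, run in triplicate, plotted against concentration alongside Trolox standard. TEAC = Trolox concentration equivalent in capacity to 1 mM compound.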

Series [3] has as its system PC-3. As to the kind of experiment: Cytotoxicity against human PC3 cells. It counts as cell-based.
The test system of series [4] is PC-3. As to the kind of experiment: Antioxidant activity in human PC3 cells assessed as decrease in t-BuOOH-induced ROS elevation at 10 uM incubated for 24 hrs prior to t-BuOOH-challenge measured after 30 mins by dichlorofluorescein-based flow cytometric analysis. The class given is functional, cell-based. In outline: as §1

Drawing on ChEMBL document CHEMBL2034822, “HPLC-ESIMS(n) profiling, isolation, structural elucidation, and evaluation of the antioxidant potential of phenolics from Paepalanthus geniculatus” (J Nat Prod, 2012), this text covers Activity for 22 compounds.

The structures appear in SMILES notation. Active and inactive are the calls of the source. The rule behind the calls is not given here.

On to `COc1c(O)cc2oc(-c3ccc(O)c(O)c3)c(O[C@@H]3O[C@H](CO)[C@@H](O)[C@H](O)[C@H]3O)c(=O)c2c1O`, for which, in the series on PC-3 [1], the result was inactive. In addition, the Activity in series [2] is 0.525 mM; with PC-3 [3], “Non-toxic”.

Consider `COc1cc(O[C@H]2O[C@H](CO[C@H]3O[C@H](CO)[C@@H](O)[C@H](O)[C@H]3O)[C@@H](O)[C@H](O)[C@H]2O)c2c(O)c3c(=O)oc(C)cc3c(OC)c2c1`, for which the result in the series on PC-3 [1] was inactive. Further, the values for the Activity (in series [2]; with PC-3 [3]) were 0.706 mM and “Non-toxic”, respectively.

Turning to `COc1cc(/C=C/C(=O)OC[C@H]2O[C@@H](Oc3c(-c4ccc(O)cc4)oc4cc(O)c(OC)c(O)c4c3=O)[C@H](O)[C@@H](O)[C@@H]2O)ccc1O`, the result in the series with PC-3 [1] was inactive. For the same compound, the Activity in series [2] was 0.984 mM; in the series with PC-3 [3], “Non-toxic”.

Consider `COc1c2cc(O)cc(O[C@@H]3O[C@H](CO[C@@H]4O[C@H](CO)[C@@H](O)[C@H](O)[C@H]4O)[C@@H](O)[C@H](O)[C@H]3O)c2c(O)c2c(=O)oc(C)cc12`, for which the outcome with PC-3 [1] was inactive. Besides, the Activity in series [2] was 1.04 mM; in the series on PC-3 [3], “Non-toxic”.

Take `COc1c(O)cc2oc(-c3ccc(O)cc3)c(O[C@@H]3O[C@H](CO[C@@H]4O[C@@H](C)[C@H](O)[C@@H](OC(C)=O)[C@H]4OC(C)=O)[C@@H](O)[C@H](O)[C@H]3O)c(=O)c2c1O`: the result in the series with PC-3 [1] was inactive. Moreover, the Activity in series [2] was 1.4 mM; in the series on PC-3 [3] it was “Non-toxic”.

Regarding `O=c1c(O[C@@H]2O[C@H](CO)[C@@H](O)[C@H](O)[C@H]2O)c(-c2ccc(O)c(O)c2)oc2cc(O)cc(O)c12`, the Activity in series [2] came to 1.78 mM.

For `COc1c(O)cc2oc(-c3ccc(O)cc3)c(O[C@@H]3O[C@H](CO[C@@H]4O[C@@H](C)[C@H](O)[C@@H](O)[C@H]4OC(C)=O)[C@@H](O)[C@H](O)[C@H]3O)c(=O)c2c1O`, the result with PC-3 [1] was inactive. Also, the Activity is 1 mM in series [2] and “Non-toxic” with PC-3 [3].

On to `O=c1c(O)c(-c2ccc(O)c(O)c2)oc2cc(O)cc(O)c12`, for which the Activity in series [2] was 1.87 mM.

For `COc1c(O)cc2oc(-c3ccc(O)cc3)c(O[C@@H]3O[C@H](COC(=O)/C=C/c4ccc(O)cc4)[C@@H](O)[C@H](O)[C@H]3O)c(=O)c2c1O`, the result with PC-3 [1] was inactive. Further, the Activity in series [2] was 1.28 mM; in the series on PC-3 [3], “Non-toxic”.

With `COc1c(O)cc2oc(-c3ccc(O)cc3)c(O[C@@H]3O[C@H](CO[C@@H]4O[C@@H](C)[C@H](O)[C@@H](O)[C@H]4O)[C@@H](O)[C@H](O)[C@H]3O)c(=O)c2c1O`, the Activity in series [2] is 2.06 mM; with PC-3 [3], “Non-toxic”. In the series with PC-3 [4], the result was Active.

In the case of `COc1c(O)cc2oc(-c3ccc(O)cc3)c(O[C@@H]3O[C@H](CO)[C@@H](O)[C@H](O)[C@H]3O)c(=O)c2c1O`, the outcome in the series with PC-3 [1] was inactive. Besides, the Activity is 1.27 mM in series [2] and “Non-toxic” with PC-3 [3].

As for `COc1c(O)cc2oc(-c3ccc(O)cc3)c(O[C@@H]3O[C@H](COC(=O)[C@H]4[C@H](c5ccc(O)cc5)[C@H](C(=O)OC[C@H]5O[C@@H](Oc6c(-c7ccc(O)cc7)oc7cc(O)c(OC)c(O)c7c6=O)[C@H](O)[C@@H](O)[C@@H]5O)[C@H]4c4ccc(O)cc4)[C@@H](O)[C@H](O)[C@H]3O)c(=O)c2c1O` [GENICULATIN], the result in the series on PC-3 [1] was inactive. Moreover, the Activity is 0.738 mM in series [2] and “Non-toxic” in the series with PC-3 [3].

With `O=c1c(O[C@@H]2O[C@H](CO)[C@@H](O)[C@H](O)[C@H]2O)c(-c2ccc(O)cc2)oc2cc(O)cc(O)c12`, the Activity in series [2] was 1.18 mM.

Turning to `COc1c(O)cc2oc(-c3ccc(O)c(O)c3)c(O[C@@H]3O[C@H](CO[C@@H]4O[C@@H](C)[C@H](O)[C@@H](O)[C@H]4O)[C@@H](O)[C@H](O)[C@H]3O)c(=O)c2c1O`, the figures for the Activity (in series [2]; in the series on PC-3 [3]) were 2.02 mM and “Non-toxic”, respectively. Also, the result in the series on PC-3 [4] was Active.

Take `COc1c(O)cc2oc(-c3ccc(O)cc3)c(O[C@@H]3O[C@H](CO[C@@H]4O[C@@H](C)[C@H](OC(C)=O)[C@@H](O)[C@H]4O)[C@@H](O)[C@H](O)[C@H]3O)c(=O)c2c1O`: the outcome in the series with PC-3 [1] was inactive. Besides, the values for the Activity (in series [2]; with PC-3 [3]) were 0.968 mM and “Non-toxic”, respectively.

In the case of `COc1c(O)cc2oc(-c3ccc(O)c(O)c3)c(O[C@@H]3O[C@H](CO[C@@H]4O[C@@H](C)[C@H](OC(C)=O)[C@@H](O)[C@H]4O)[C@@H](O)[C@H](O)[C@H]3O)c(=O)c2c1O`, the Activity is 2.16 mM in series [2] and “Non-toxic” in the series on PC-3 [3]. In addition, the outcome with PC-3 [4] was Active.

Take `COc1c(O)cc2oc(-c3ccc(O)c(O)c3)c(O[C@@H]3O[C@H](CO[C@@H]4O[C@@H](C)[C@H](O)[C@@H](O)[C@H]4OC(C)=O)[C@@H](O)[C@H](O)[C@H]3O)c(=O)c2c1O`: in the series with PC-3 [1], the outcome was inactive. Moreover, the Activity in series [2] is 1.37 mM; in the series on PC-3 [3], “Non-toxic”.

`COc1cc(O[C@H]2O[C@H](CO[C@@H]3O[C@H](CO)[C@@H](O)[C@@H](O)[C@H]3O)[C@@H](O)[C@H](O)[C@H]2O)c2c(O)c3c(=O)oc(C)cc3c(OC)c2c1`: in the series with PC-3 [1], the outcome was inactive. The Activity in series [2] is 0.57 mM; with PC-3 [3], “Non-toxic”.

Take `COc1c2cc(O)cc(O[C@@H]3O[C@H](CO)[C@@H](O)[C@H](O)[C@H]3O)c2c(O)c2c(=O)oc(C)cc12`: in the series on PC-3 [1], the result was inactive. In addition, the Activity in series [2] is 0.898 mM; with PC-3 [3], “Non-toxic”.

Take `COc1cc2oc(-c3ccc(O)c(O)c3)c(O[C@@H]3O[C@H](CO[C@@H]4O[C@@H](C)[C@H](O)[C@@H](O)[C@H]4O)[C@@H](O)[C@H](O)[C@H]3O)c(=O)c2c(O)c1O`: the outcome with PC-3 [1] was inactive. The figures for the Activity (in series [2]; in the series with PC-3 [3]) were 1.54 mM and “Non-toxic”, respectively.

`COc1c(O)cc2oc(-c3ccc(O)cc3)c(O[C@@H]3O[C@H](CO)[C@@H](O)[C@H](O)[C@H]3O[C@@H]3O[C@@H](C)[C@H](O)[C@@H](O)[C@H]3O)c(=O)c2c1O`: in the series with PC-3 [1], the outcome was inactive. The values for the Activity (in series [2]; in the series on PC-3 [3]) were 1.53 mM and “Non-toxic”, respectively.

As for `COc1c(O)cc2oc(-c3ccc(O)c(O)c3)c(O[C@@H]3O[C@H](CO[C@@H]4O[C@@H](C)[C@H](OC(C)=O)[C@@H](O)[C@H]4OC(C)=O)[C@@H](O)[C@H](O)[C@H]3O)c(=O)c2c1O`, the result in the series on PC-3 [1] was inactive. In addition, the Activity in series [2] was 1.21 mM; in the series on PC-3 [3] it was “Non-toxic”.
